Test results as given in ChEMBL document CHEMBL4304784, “Discovery of new potent dual sigma receptor/GluN2b ligands with antioxidant property as neuroprotective agents” (Eur J Med Chem, 2019).
Converted amounts (≈) assume the structure as drawn.

Experiments:
[1] = Selectivity ratio of Ki for sigma1 receptor in guinea pig brain membranes to Ki for sigma2 receptor in rat liver membranes; type: cell membranes
[2] = molecular target: Sigma non-opioid intracellular receptor 1 (Cavia porcellus, UniProt Q60492); test: Displacement of [3H]-(+)-pentazocine from sigma1 receptor in guinea pig brain cortex membranes incubated for 120 mins by solid scintillation counting method; type: cell membranes
Sigma non-opioid intracellular receptor 1, sequence (Q60492 whole entry): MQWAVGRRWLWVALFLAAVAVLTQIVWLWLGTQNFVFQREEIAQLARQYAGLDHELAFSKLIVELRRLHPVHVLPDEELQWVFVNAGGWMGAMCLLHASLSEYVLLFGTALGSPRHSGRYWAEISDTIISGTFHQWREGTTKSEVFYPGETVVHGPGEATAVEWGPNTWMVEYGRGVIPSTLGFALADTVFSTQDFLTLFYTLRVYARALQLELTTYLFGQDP
How it was run: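 Guinea pig brain cortex membranes (about 100 µg protein) with 2 nM [3H]-(+)-pentazocine in 50 mM TRIS pH 7.4 at 37 °C. Non-specific binding defined with 10 µM unlabeled (+)-pentazocine. Six concentrations, 10^-5 to 10^-10 M, in duplicate. 120 min with shaking, filtration, solid scintillator counting.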

[3] = molecular target: Glutamate NMDA receptor; GRIN1/GRIN2B (Homo sapiens, UniProt Q05586+Q13224); test: Displacement of [3H]ifenprodil from GluN1a/GluN2B (unknown origin) expressed in mouse L(tk-) cell membranes after 120 mins by solid scintillation counting method
Glutamate NMDA receptor; GRIN1/GRIN2B, sequence (Q13224 whole entry, other chains not shown): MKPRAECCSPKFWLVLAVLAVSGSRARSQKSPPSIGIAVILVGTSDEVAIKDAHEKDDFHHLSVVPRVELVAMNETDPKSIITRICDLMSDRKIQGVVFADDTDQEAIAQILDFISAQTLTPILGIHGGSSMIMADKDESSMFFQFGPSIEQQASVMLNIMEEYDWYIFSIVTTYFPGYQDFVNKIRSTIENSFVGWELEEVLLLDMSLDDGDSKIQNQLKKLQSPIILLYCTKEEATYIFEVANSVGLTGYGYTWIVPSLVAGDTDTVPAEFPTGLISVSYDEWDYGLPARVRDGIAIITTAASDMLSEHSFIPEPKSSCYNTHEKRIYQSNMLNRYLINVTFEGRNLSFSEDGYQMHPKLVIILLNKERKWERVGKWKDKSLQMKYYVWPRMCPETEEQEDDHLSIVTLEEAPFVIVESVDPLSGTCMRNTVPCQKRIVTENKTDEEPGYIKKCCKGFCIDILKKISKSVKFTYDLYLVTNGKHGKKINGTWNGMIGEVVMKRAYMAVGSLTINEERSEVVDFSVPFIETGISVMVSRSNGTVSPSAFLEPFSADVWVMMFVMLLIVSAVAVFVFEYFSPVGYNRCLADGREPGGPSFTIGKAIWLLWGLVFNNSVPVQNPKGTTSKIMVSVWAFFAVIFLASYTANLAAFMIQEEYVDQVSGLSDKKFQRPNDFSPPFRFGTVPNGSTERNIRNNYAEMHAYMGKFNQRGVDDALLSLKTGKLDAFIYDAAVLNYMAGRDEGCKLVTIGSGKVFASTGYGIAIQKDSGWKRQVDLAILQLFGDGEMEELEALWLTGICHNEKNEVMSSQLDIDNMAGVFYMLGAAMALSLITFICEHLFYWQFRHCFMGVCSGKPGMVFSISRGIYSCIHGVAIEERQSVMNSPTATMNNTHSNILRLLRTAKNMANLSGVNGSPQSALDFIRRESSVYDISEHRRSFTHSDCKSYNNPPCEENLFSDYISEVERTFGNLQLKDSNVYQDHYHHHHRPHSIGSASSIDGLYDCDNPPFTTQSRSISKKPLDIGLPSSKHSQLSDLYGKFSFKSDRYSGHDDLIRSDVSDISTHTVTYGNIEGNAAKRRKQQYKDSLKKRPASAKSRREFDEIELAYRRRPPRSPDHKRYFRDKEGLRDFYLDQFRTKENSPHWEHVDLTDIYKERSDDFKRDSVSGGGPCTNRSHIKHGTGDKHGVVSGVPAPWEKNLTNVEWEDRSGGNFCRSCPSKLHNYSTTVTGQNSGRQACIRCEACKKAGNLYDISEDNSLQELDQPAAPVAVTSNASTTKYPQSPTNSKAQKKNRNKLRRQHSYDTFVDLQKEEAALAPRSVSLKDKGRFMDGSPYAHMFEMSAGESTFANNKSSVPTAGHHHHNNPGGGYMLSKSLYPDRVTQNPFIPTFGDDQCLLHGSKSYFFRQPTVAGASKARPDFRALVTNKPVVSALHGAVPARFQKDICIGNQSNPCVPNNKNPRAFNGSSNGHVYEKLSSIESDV
How it was run: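 Membranes (about 20 μg protein) from mouse L(tk-) cells stably carrying GluN1a/GluN2B, induced with 4 μM dexamethasone and 4 μM ketamine for 24 h. Incubated with 5 nM [3H]ifenprodil in 5 mM TRIS/1 mM EDTA pH 7.5 at 37 °C, 120 min. Non-specific binding defined with 10 μM ifenprodil.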

[4] = molecular target: T1, Sigma intracellular receptor 2 (Rattus norvegicus, UniProt Q5U3Y7); test: Displacement of [3H]-di-o-tolylguanidine from sigma2 receptor in rat liver membranes in the presence of sigma1 receptor ligand (+)-pentazocine incubated for 120 mins by scintillation counting method; type: cell membranes
T1 sequence (Q5U3Y7 whole entry): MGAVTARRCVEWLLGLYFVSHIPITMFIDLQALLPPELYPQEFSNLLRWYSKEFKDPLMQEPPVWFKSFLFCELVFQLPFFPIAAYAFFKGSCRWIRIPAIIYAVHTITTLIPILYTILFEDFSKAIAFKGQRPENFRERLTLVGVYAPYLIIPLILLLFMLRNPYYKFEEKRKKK
How it was run: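 Rat liver membranes (about 100 µg protein) with 3 nM [3H]di-o-tolylguanidine in 50 mM TRIS pH 8.0 containing 500 nM (+)-pentazocine, at rt. Non-specific binding defined with 10 µM unlabeled DTG. Concentrations 10^-5 to 10^-10 M, in duplicate. 120 min, filtration, scintillation counting. Three independent experiments, mean ± SEM.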

[5] = Selectivity ratio of Ki for sigma2 receptor in rat liver membranes to Ki for GluN1a/GluN2B (unknown origin) expressed in mouse L(tk-) cell membranes; type: cell-based
[6] = Antioxidant activity assessed as H2O2 radical scavenging activity; type: functional
How it was run: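 Compounds at 0.05, 0.1, 0.2 and 0.4 mg/mL in phosphate buffer pH 7.4. 0.353 mL of 4 mM H2O2 in phosphate buffer added to 2.0 mL of each solution, absorbance read at 239 nm. Percent inhibition calculated from absorbances relative to control. Triplicate, mean ± SEM.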

[7] = Antioxidant activity assessed as ABTS radical scavenging activity incubated for 40 mins; type: functional
How it was run: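 Test compound at 0.05, 0.1, 0.2 and 0.4 mg/mL (200 µL) added to 1.8 mL ethanolic ABTS 7mM. Incubated 40 min at room temperature, absorbance read at 735 nm against ABTS solution. Percent inhibition computed from absorbances and used to derive IC50. Triplicate, mean ± SEM; ascorbic acid as reference.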

| Ratio Ki [1] | Ki [2] [nM] | Ki [3] [nM] | Ki [4] [nM] | IC50 [6] [µg/mL] | IC50 [7] [µg/mL] | SMILES | Ratio Ki [5] |
| --- | --- | --- | --- | --- | --- | --- | --- |
| 0.33 | 944 | 226 | 2800 |  |  | O=c1oc(-c2ccccc2)nn1CCCCN1CCN(c2ccccn2)CC1 | 12.4 |
| 2.2 | 179 | 58 | 80 |  |  | O=C1CCc2ccccc2N1CCCCN1CCc2ccc([N+](=O)[O-])cc2C1 | 1.4 |
| 1.6 | 120 | 78 | 73 |  |  | O=C1CCc2ccccc2N1CCCCN1CCN(c2ccccn2)CC1 | 0.9 |
| 2.2 | 829 | 412 | 383 |  |  | O=c1oc(-c2ccccc2)nn1CCCCN1CCc2ccc([N+](=O)[O-])cc2C1 | 0.9 |
|  |  |  |  | 17.11 (≈ 97.1 µM) | 13.85 (≈ 78.6 µM) | O=C1O[C@H]([C@@H](O)CO)C(O)=C1O [ASCORBIC ACID] |  |
| 0.57 | 383 | 68 | 686 |  |  | O=c1oc(-c2ccccc2)nn1CCCCN1CCN(c2ccc(F)cc2)CC1 | 10 |
|  |  |  |  | 25.88 (≈ 103 µM) | 22.15 (≈ 88.5 µM) | Cc1c(C)c2c(c(C)c1O)CCC(C)(C(=O)O)O2 (centres undefined) [TROLOX] |  |
